# Measurements gathered from unrelated publications.
# Compare with care: the assays were run in different laboratories.
# CAMK4: Calcium/calmodulin-dependent protein kinase type IV (CAMK4, Homo sapiens, UniProt Q16566)
# SMO D473H: Protein smoothened (SMO, Homo sapiens, UniProt Q99835, D473H)
SMILES,target,assay,conditions,quantity,result
C#Cc1n[nH]c2c(-c3cn(C(C)c4ccccn4)c(=O)[nH]c3=O)cc(F)cc12 (stereo not shown),"AP2-associated protein kinase 1 (AAK1, Homo sapiens, UniProt Q2M2I8)","enzyme activity, inhibitor",1 µM,inhibition,4.8%
COc1ncccc1-c1cnn2ccc(N3CCN(C(=O)OC(C)C)CC3)nc12,CAMK4,"binding, competition with immobilised ligand",1 µM,remaining binding,100%
CC1=C2C[C@H]3[C@@H](CC=C4C[C@@H](O)CC[C@@]43C)[C@@H]2CC[C@]12O[C@@H]1C[C@H](C)CN[C@H]1[C@H]2C,"Protein smoothened (SMO, Homo sapiens, UniProt Q99835)","GTPγS binding, agonist, radiometric",cell membranes,Emax,-99.2%
O=C(Nc1cccnn1)N1CCN([C@@H]2CCOc3cc(C(F)(F)F)ccc32)CC1,"Peroxisome proliferator-activated receptor gamma (PPARG, Homo sapiens, UniProt P37231)",cell-free assay,20 µM,inhibition,18%
Cc1cnc(-c2cc(N3CCN(C(=O)CCS(C)(=O)=O)CC3)ncc2Cl)c(C)c1,SMO D473H,"GTPγS binding, agonist, radiometric",cell membranes,Emax,-76.3%
CCN(CC)CCCC[C@H](NC(=O)[C@H](CC(C)C)NC(=O)[C@H](C)NC(=O)[C@H](Cc1ccccc1)NC(=O)c1ccc(C(C)(C)C)cc1)C(=O)N[C@@H](CO)C(=O)OC,"Bromodomain and PHD finger-containing protein 3 (BRPF3, Homo sapiens, UniProt Q9ULD4)","thermal stability, DSF",25 µM,ΔTm,0 °C
COc1cc(C(=O)NC(N)=Nc2ccc(C)c(NC(=O)c3ccc(-c4ccccc4)cc3)c2)cc(OC)c1OC,SMO D473H,"GTPγS binding, agonist, radiometric",cell membranes,Emax,-115%
Cc1nn(C)cc1-c1nc2c(N3CCN(Cc4ccc(Cl)cc4)CC3)c(Cl)cnc2[nH]1,CAMK4,"binding, competition with immobilised ligand",1 µM,remaining binding,100%
Cc1ncc(C)n2nc(/C=C/c3nc(N4CCCC4)cc(N4CCOCC4)n3)nc12,"Angiotensin-converting enzyme (ACE, Homo sapiens, UniProt P12821)","enzyme activity, inhibitor",10 µM,inhibition,-13%
Nc1ncc(-c2nc(N3CCOCC3)nc(N3CCOCC3)n2)c(C(F)F)n1,"Mitogen-activated protein kinase 15 (MAPK15, Homo sapiens, UniProt Q8TD08)","binding, competition with immobilised ligand",10 µM,remaining binding,100%
